Laboratory results published in ChEMBL document CHEMBL2021823, “Antiproliferative acetogenins from a Uvaria sp. from the Madagascar dry forest” (J Nat Prod, 2012).

Key:
A2780 = assay: Antiproliferative activity against human A2780 cells after 2 days by Alamar blue assay; settings: A2780, 48 h
NCI-H522 = assay: Antiproliferative activity against human NCI-H522 cells after 96 hrs by CellTiter-Glo assay; assay type: functional, cell-based; settings: NCI-H522, 96 h
Outline: (§1)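 A2058 melanoma and H522 lung cancer cell lines, run at Eisai by procedures similar to those used for the H460 line; activity reported as IC50.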

A2058 = assay: Antiproliferative activity against human A2058 cells after 96 hrs by CellTiter-Glo assay; assay type: functional, cell-based; settings: A2058, 96 h; outline: as §1

| IC50 (A2780) | IC50 (NCI-H522) | Compound | IC50 (A2058) |
| --- | --- | --- | --- |
| 6.4 µM | < 10 µM | CCCCCCCCCCCCC[C@H](O)[C@@H]1CC[C@@H]([C@H]2CC[C@H]([C@@H](O)CCCC(O)CCCCCC3=C[C@H](C)OC3=O)O2)O1 (relative stereo) | 6.6 µM |
| 8.8 µM | < 10 µM | CCCCCCCCCCC[C@H](O)[C@@H]1CC[C@@H]([C@H]2CC[C@H]([C@@H](O)CCCCCCCC[C@H](O)CCC3=C[C@H](C)OC3=O)O2)O1 (relative stereo) | 7.2 µM |
